The target of experiment [1] is T1, Quinolone resistance protein NorA (Staphylococcus aureus) (UniProt P0A0J7).
T1 sequence (whole entry): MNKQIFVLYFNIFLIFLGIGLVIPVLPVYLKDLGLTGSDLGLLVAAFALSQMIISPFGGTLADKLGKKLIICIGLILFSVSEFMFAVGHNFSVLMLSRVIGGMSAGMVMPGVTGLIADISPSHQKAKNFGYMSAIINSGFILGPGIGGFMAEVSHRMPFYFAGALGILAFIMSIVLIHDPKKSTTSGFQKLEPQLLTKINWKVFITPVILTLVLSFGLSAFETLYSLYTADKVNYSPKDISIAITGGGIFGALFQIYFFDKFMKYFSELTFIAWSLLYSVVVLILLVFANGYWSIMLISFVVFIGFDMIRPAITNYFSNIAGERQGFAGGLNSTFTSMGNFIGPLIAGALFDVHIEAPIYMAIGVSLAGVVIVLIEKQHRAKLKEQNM
Put plainly: Inhibition of NorA in Staphylococcus aureus SA1199B harboring GrlA A116E mutant assessed as inhibition of ethidium bromide efflux at 50 uM measured after 5 mins by fluorometric method relative to control. A digest of the protocol:
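S. aureus SA-1199B; test compounds at 50 µM. EtBr loss was measured fluorometrically in their presence and compared with their absence to give percentage reduction in efflux.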

In experiment [2] the target is Quinolone resistance protein NorA (Staphylococcus aureus, UniProt P0A0J7, A116E). Kind of experiment: Inhibition of NorA in Staphylococcus aureus SA1199B harboring GrlA A116E mutant assessed as inhibition of ethidium bromide efflux after 5 mins by fluorometric method. A digest of the protocol:
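S. aureus SA-1199B; EtBr loss measured fluorometrically, with compound present versus absent, giving percentage reduction in efflux. Increasing inhibitor concentrations were tested, and IC50 was read by inspecting the dose-response plots.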

Experiment [3] addresses T1, Quinolone resistance protein NorA (Staphylococcus aureus). Kind of experiment: Inhibition of Staphylococcus aureus SAK2378 norA assessed as potentiation of CPX-induced antimicrobial activity up to 100 ug/ml by checkerboard assay. An outline of the steps: (§1)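 Checkerboard microdilution of compound against CPX, with MICs set by CLSI microdilution. Applies to S. aureus SA-1199B and SA-K2378. Compound alone was tested up to 100 µg/mL. The read-out is fold reduction of the CPX MIC.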

Experiment [4] has the same target. Kind of experiment: Inhibition of NorA in Staphylococcus aureus SA1199B harboring GrlA A116E mutant assessed as potentiation of CPX-induced antimicrobial activity up to 100 ug/ml by checkerboard assay. A digest of the protocol:
as §1

Each structure is given as a SMILES string. Active and inactive are the calls of the source. The calls are words filed in the database; no cut-off is given here.

In the case of `CCN(CCCCOC(=O)c1ccc(OC)c(OC)c1)C(C)Cc1ccc(OC)cc1` (centres undefined), in experiment [1], the inhibition was determined as 45.2%.
Same read-out and setting: to `CCCc1nn(C)c2c(=O)[nH]c(-c3cc(S(=O)(=O)N4CCN(C)CC4)ccc3OCC)nc12` belongs 22.9%.
In the case of `Cc1nc(Nc2ncc(C(=O)Nc3c(C)cccc3Cl)s2)cc(N2CCN(CCO)CC2)n1` [DASATINIB], the inhibition in experiment [1] was determined as 95.8%. In addition, the IC50 in experiment [2] was 11.5 µM.
The like results for `COC(=O)C1=C(C)NC(C)=C(C(=O)OCCN(C)Cc2ccccc2)C1c1cccc([N+](=O)[O-])c1` (centres undefined) [NICARDIPINE] were, in that order, 77.1% and 22.8 µM.
With `Cc1ccc(-n2nc(C(C)(C)C)cc2NC(=O)Nc2ccc(OCCN3CCOCC3)c3ccccc23)cc1`, the inhibition in experiment [1] worked out at 47%.
For the compound `CCCOc1ccc(-c2cc(OCCN(CC)CC)c3ccccc3n2)cc1`, the inhibition entry in experiment [3] and in experiment [4] was “Active” throughout.
For `CCOC(=O)Nc1ccc2c(c1)N(C(=O)CCN1CCOCC1)c1ccccc1S2`, the inhibition in experiment [1] was determined as 23.7%.
With `COc1cc2ncnc(Nc3ccc(F)c(Cl)c3)c2cc1OCCCN1CCOCC1` [GEFITINIB], in experiment [1], the inhibition was 94.2%. Also, the IC50 in experiment [2] came out at 9.7 µM.
With `COC(=O)[C@H]1[C@H]2C[C@@H]3c4[nH]c5cc(OC)ccc5c4CCN3C[C@H]2C[C@@H](OC(=O)c2cc(OC)c(OC)c(OC)c2)[C@@H]1OC`, the inhibition result in experiment [3] and in experiment [4] was “Active” throughout.

A word on the inhibition: it is the share of the control response that was lost under treatment. A word on the IC50: it is the concentration needed to halve the response being measured.

For the origin of these results see ChEMBL document CHEMBL4043064, “Pharmacophore-Based Repositioning of Approved Drugs as Novel Staphylococcus aureus NorA Efflux Pump Inhibitors” (J Med Chem, 2017).
